Measured values taken from ChEMBL document CHEMBL5303300, “EUbOPEN Chemogenomics Library - Multiplex” (2023).
Values joined by “and” are separate entries in the source; they are usually repeats but may differ in a detail not shown here. Identical values can stand only once.

Test system: Fibroblast
Experiment: Multiplex assay against human fibroblast
Format: toxicity, cell-based
Conditions: number of replicates 2
In short: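 Values for tubulin, mitochondrial-mass and membrane-permeability phenotypes are per cents of cells with healthy nuclei. These cells were identified by CellPathfinder machine-learning gating of live cells that had been stained at seeding with Hoechst33342, BioTracker Green Microtubule Cytoskeleton Dye, MitoTracker Red and Annexin V Alexa Fluor 680 and imaged on a CQ1 microscope at 37°C and 5% CO2 after compound addition. The gating first set Hoechst high-intensity objects apart from normal cells, then split normal cells into healthy, pyknosed or fragmented nuclei, and pyknosed cells into mitotic or apoptotic.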

[1] = 12 h, 1 µM, compound concentration 1 uM
[2] = 12 h, 10 µM, compound concentration 10 uM
[3] = 24 h, 1 µM, compound concentration 1 uM
[4] = 24 h, 10 µM, compound concentration 10 uM
[5] = 48 h, 1 µM, compound concentration 1 uM
[6] = 48 h, 10 µM, compound concentration 10 uM

## CN(C)C/C=C/C(=O)Nc1ccc(C(=O)Nc2cccc(Nc3ncc(Cl)c(-c4c[nH]c5ccccc45)n3)c2)cc1
[1]
  Population Apoptotic (%): 47% and 41%
  Population Fragmented Nuclei (%): 6% and 9%
  Population Healthy Nuclei (%): 61% and 63%
  Population Hoechst High Intensity Objects (%): 0%
  Population Membrane Permeable-Phenotype (%): 6%
  Population Mitochondria Different-Phenotype (%): 9% and 8%
  Population Mitotic Cells (%): 52% and 58%
  Population Normal (%): 99%
  Population Pyknosed Nuclei (%): 32% and 26%
  Population Tubulin-Different-Phenotype (%): 29% and 25%
  Total Cell Count: 144 and 155
[2]
  Population Apoptotic (%): 50% and 66%
  Population Fragmented Nuclei (%): 21% and 12%
  Population Healthy Nuclei (%): 41% and 42%
  Population Hoechst High Intensity Objects (%): 0%
  Population Membrane Permeable-Phenotype (%): 21% and 22%
  Population Mitochondria Different-Phenotype (%): 10% and 4%
  Population Mitotic Cells (%): 50% and 33%
  Population Normal (%): 99%
  Population Pyknosed Nuclei (%): 36% and 44%
  Population Tubulin-Different-Phenotype (%): 77% and 63%
  Total Cell Count: 180 and 169
[3]
  Population Apoptotic (%): 62% and 51%
  Population Fragmented Nuclei (%): 12% and 10%
  Population Healthy Nuclei (%): 54% and 55%
  Population Hoechst High Intensity Objects (%): 0%
  Population Membrane Permeable-Phenotype (%): 13% and 5%
  Population Mitochondria Different-Phenotype (%): 12% and 11%
  Population Mitotic Cells (%): 37% and 48%
  Population Normal (%): 100%
  Population Pyknosed Nuclei (%): 32% and 35%
  Population Tubulin-Different-Phenotype (%): 37% and 33%
  Total Cell Count: 132 and 140
[4]
  Population Apoptotic (%): 79% and 84%
  Population Fragmented Nuclei (%): 12% and 22%
  Population Healthy Nuclei (%): 31%
  Population Hoechst High Intensity Objects (%): 1% and 0%
  Population Membrane Permeable-Phenotype (%): 23% and 16%
  Population Mitotic Cells (%): 20% and 15%
  Population Normal (%): 98% and 99%
  Population Pyknosed Nuclei (%): 55% and 46%
  Population Tubulin-Different-Phenotype (%): 50% and 74%
  Total Cell Count: 167 and 178
[5]
  Population Apoptotic (%): 72% and 74%
  Population Fragmented Nuclei (%): 15%
  Population Healthy Nuclei (%): 55% and 50%
  Population Hoechst High Intensity Objects (%): 0%
  Population Membrane Permeable-Phenotype (%): 11% and 5%
  Population Mitochondria Different-Phenotype (%): 7% and 8%
  Population Mitotic Cells (%): 27% and 25%
  Population Normal (%): 100%
  Population Pyknosed Nuclei (%): 29% and 34%
  Population Tubulin-Different-Phenotype (%): 39% and 26%
  Total Cell Count: 124 and 149
[6]
  Population Apoptotic (%): 93%
  Population Fragmented Nuclei (%): 32% and 24%
  Population Healthy Nuclei (%): 20% and 19%
  Population Hoechst High Intensity Objects (%): 2% and 0%
  Population Membrane Permeable-Phenotype (%): 25% and 18%
  Population Mitochondria Different-Phenotype (%): 6% and 5%
  Population Mitotic Cells (%): 6%
  Population Normal (%): 97% and 99%
  Population Pyknosed Nuclei (%): 46% and 56%
  Population Tubulin-Different-Phenotype (%): 65% and 68%
  Total Cell Count: 220 and 196

## COc1cc(Nc2cnc(C#N)c(O[C@H](C)CN(C)C)n2)ncc1-c1cnn(C)c1
[1]
  Population Apoptotic (%): 37% and 47%
  Population Fragmented Nuclei (%): 12% and 13%
  Population Healthy Nuclei (%): 67% and 77%
  Population Hoechst High Intensity Objects (%): 0%
  Population Membrane Permeable-Phenotype (%): 3% and 2%
  Population Mitochondria Different-Phenotype (%): 1%
  Population Mitotic Cells (%): 62% and 52%
  Population Normal (%): 100%
  Population Pyknosed Nuclei (%): 20% and 9%
  Population Tubulin-Different-Phenotype (%): 11% and 3%
  Total Cell Count: 185 and 222
[2]
  Population Apoptotic (%): 37% and 41%
  Population Fragmented Nuclei (%): 24% and 26%
  Population Healthy Nuclei (%): 69% and 64%
  Population Hoechst High Intensity Objects (%): 0%
  Population Membrane Permeable-Phenotype (%): 2% and 4%
  Population Mitochondria Different-Phenotype (%): 0%
  Population Mitotic Cells (%): 62% and 58%
  Population Normal (%): 99% and 100%
  Population Pyknosed Nuclei (%): 5% and 8%
  Population Tubulin-Different-Phenotype (%): 26% and 17%
  Total Cell Count: 300 and 346
[3]
  Population Apoptotic (%): 50% and 40%
  Population Fragmented Nuclei (%): 9% and 11%
  Population Healthy Nuclei (%): 80% and 78%
  Population Hoechst High Intensity Objects (%): 0%
  Population Membrane Permeable-Phenotype (%): 2% and 3%
  Population Mitochondria Different-Phenotype (%): 2% and 1%
  Population Mitotic Cells (%): 50% and 60%
  Population Normal (%): 100%
  Population Pyknosed Nuclei (%): 9%
  Population Tubulin-Different-Phenotype (%): 13% and 5%
  Total Cell Count: 168 and 206
[4]
  Population Apoptotic (%): 61% and 70%
  Population Fragmented Nuclei (%): 28% and 29%
  Population Healthy Nuclei (%): 67% and 65%
  Population Hoechst High Intensity Objects (%): 1% and 0%
  Population Membrane Permeable-Phenotype (%): 3% and 0%
  Population Mitochondria Different-Phenotype (%): 1% and 0%
  Population Mitotic Cells (%): 38% and 30%
  Population Normal (%): 98% and 100%
  Population Pyknosed Nuclei (%): 4% and 5%
  Population Tubulin-Different-Phenotype (%): 24% and 13%
  Total Cell Count: 292 and 355
[5]
  Population Apoptotic (%): 43% and 64%
  Population Fragmented Nuclei (%): 14% and 12%
  Population Healthy Nuclei (%): 75% and 80%
  Population Hoechst High Intensity Objects (%): 0%
  Population Membrane Permeable-Phenotype (%): 0% and 1%
  Population Mitochondria Different-Phenotype (%): 0%
  Population Mitotic Cells (%): 56% and 35%
  Population Normal (%): 100%
  Population Pyknosed Nuclei (%): 9% and 6%
  Population Tubulin-Different-Phenotype (%): 8% and 1%
  Total Cell Count: 170 and 205
[6]
  Population Apoptotic (%): 43% and 75%
  Population Fragmented Nuclei (%): 27% and 30%
  Population Healthy Nuclei (%): 66%
  Population Hoechst High Intensity Objects (%): 0%
  Population Membrane Permeable-Phenotype (%): 1% and 2%
  Population Mitochondria Different-Phenotype (%): 0%
  Population Mitotic Cells (%): 56% and 25%
  Population Normal (%): 100% and 99%
  Population Pyknosed Nuclei (%): 5% and 3%
  Population Tubulin-Different-Phenotype (%): 29% and 12%
  Total Cell Count: 312 and 369

## CN[C@@H]1C[C@H]2O[C@@](C)([C@@H]1OC)n1c3ccccc3c3c4c(c5c6ccccc6n2c5c31)C(=O)NC4 [STAUROSPORINE]
[2]
  Population Apoptotic (%): 76% and 73% and 72% and 71%
  Population Fragmented Nuclei (%): 16% and 10% and 13%
  Population Healthy Nuclei (%): 10% and 6% and 14% and 9%
  Population Hoechst High Intensity Objects (%): 0% and 1%
  Population Membrane Permeable-Phenotype (%): 20% and 15% and 7%
  Population Mitochondria Different-Phenotype (%): 0% and 2%
  Population Mitotic Cells (%): 23% and 26% and 27% and 28%
  Population Normal (%): 99% and 100% and 98%
  Population Pyknosed Nuclei (%): 72% and 82% and 74%
  Population Tubulin-Different-Phenotype (%): 14% and 10% and 4%
[4]
  Population Apoptotic (%): 95% and 88% and 87%
  Population Fragmented Nuclei (%): 15% and 21% and 13%
  Population Healthy Nuclei (%): 5% and 3% and 4% and 2%
  Population Hoechst High Intensity Objects (%): 0% and 1%
  Population Membrane Permeable-Phenotype (%): 50% [middle of 4 runs]
  Population Mitochondria Different-Phenotype (%): 0%
  Population Mitotic Cells (%): 4% and 11% and 12%
  Population Normal (%): 100% and 99% and 98%
  Population Pyknosed Nuclei (%): 78% and 74% and 82% and 84%
  Population Tubulin-Different-Phenotype (%): 50% [middle of 4 runs]
[6]
  Population Apoptotic (%): 99% and 93% and 92% and 91%
  Population Fragmented Nuclei (%): 27% and 28% and 20% and 22%
  Population Healthy Nuclei (%): 3% and 4% and 7% and 6%
  Population Hoechst High Intensity Objects (%): 0%
  Population Membrane Permeable-Phenotype (%): 66% [middle of 4 runs]
  Population Mitochondria Different-Phenotype (%): 0% and 20%
  Population Mitotic Cells (%): 0% and 6% and 7% and 8%
  Population Normal (%): 100% and 99%
  Population Pyknosed Nuclei (%): 69% and 66% and 72% and 71%
  Population Tubulin-Different-Phenotype (%): 50% and 55% and 45% and 60%
